Measured values published in paper PMC4244684 (The Journal of biological chemistry, 2007).
No end group written: not given here.

Target: Su(dx) WW4 (Drosophila melanogaster, UniProt Q9Y0H4)
Test: ITC binding of peptides to Su
In short: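 Cleaved Su(dx) WW4 (GST fusion from E. coli BL21, glutathione-bead purified, PreScission-cleaved, dialysed overnight into ITC buffer) at 15–35 μm in cell; 1–1.5 mm peptide titrated in. Peptide and protein concentrations set by denaturing Trp/Tyr UV absorbance. 50 mm phosphate, 150 mm NaCl, pH 7.4, degassed; 25 °C. Dilution-corrected heats fitted for ΔH and Ka, n fixed at 1.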

Sequence of Su(dx) WW4 (Q9Y0H4 515-557): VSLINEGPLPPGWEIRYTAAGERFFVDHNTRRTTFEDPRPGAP

Sequence | Kd [µM]
AKQPPSYEDCIK [N1] | 45 ± 2
AKQPPSYEDC [N2] | 45 ± 3
